Active and inactive are the calls of the source. The calls are words filed in the database; no cut-off is given here.

Assay [1] deals with T1, Toll-like receptor 8 (Homo sapiens) (UniProt Q9NR97).
T1 sequence (whole entry): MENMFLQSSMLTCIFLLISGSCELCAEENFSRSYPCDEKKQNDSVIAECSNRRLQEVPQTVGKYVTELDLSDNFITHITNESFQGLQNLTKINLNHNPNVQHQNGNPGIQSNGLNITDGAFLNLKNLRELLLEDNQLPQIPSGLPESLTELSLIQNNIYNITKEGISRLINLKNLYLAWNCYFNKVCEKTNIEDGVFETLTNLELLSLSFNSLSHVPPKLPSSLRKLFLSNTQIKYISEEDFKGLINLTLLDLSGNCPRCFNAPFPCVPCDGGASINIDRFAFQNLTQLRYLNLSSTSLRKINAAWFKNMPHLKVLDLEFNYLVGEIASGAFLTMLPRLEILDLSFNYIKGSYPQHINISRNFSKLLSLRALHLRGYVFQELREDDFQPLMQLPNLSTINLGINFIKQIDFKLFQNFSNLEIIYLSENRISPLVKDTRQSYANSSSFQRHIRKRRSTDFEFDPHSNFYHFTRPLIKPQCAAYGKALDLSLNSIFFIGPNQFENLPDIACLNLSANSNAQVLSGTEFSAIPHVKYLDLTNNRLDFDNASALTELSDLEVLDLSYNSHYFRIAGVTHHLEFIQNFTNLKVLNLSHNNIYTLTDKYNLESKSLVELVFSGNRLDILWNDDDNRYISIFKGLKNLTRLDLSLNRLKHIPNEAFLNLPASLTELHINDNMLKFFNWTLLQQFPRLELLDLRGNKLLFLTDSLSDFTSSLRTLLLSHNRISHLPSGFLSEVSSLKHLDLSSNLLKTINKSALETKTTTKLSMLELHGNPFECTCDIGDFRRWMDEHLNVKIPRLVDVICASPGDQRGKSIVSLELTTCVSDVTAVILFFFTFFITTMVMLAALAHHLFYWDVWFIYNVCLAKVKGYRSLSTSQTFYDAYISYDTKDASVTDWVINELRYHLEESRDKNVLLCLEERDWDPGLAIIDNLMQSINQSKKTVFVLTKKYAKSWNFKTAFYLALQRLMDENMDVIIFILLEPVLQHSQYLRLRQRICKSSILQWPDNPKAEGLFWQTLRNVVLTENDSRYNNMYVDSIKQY
In words: Agonist activity at TLR8 in human polymorphonuclear leucocyte cells assessed as induction of NF-kappaB phosphorylation at p65 subunit measured after 15 mins in presence of 10% FBS by Alexa fluor 647 dye based flow cytometry analysis. Format: tissue-based. The conditions noted are these: in the assay text read “PE-Cy7 dye” for “Alexa fluor 647 dye”. Put shortly:
(§1)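 Whole human blood with anticoagulant was added to serial compound dilutions in RPMI with 10% FBS and held at 37 °C for 15 min. Samples were lysed and fixed three times, permeabilized in ice-cold methanol for 30 min, then stained on ice for 60 min with anti-NF-κB p65-PECy7, p38MAPK-PE and ERK1/2-AlexaFluor 647. Flow cytometry acquired 100,000 gated events; monocytes and polymorphonuclear cells were gated.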
On the technique in general: In flow cytometry, cells or beads pass a laser one at a time.

Assay [2] addresses T1, Toll-like receptor 8 (Homo sapiens). In words: Agonist activity at TLR8 in human monocytes assessed as induction of NF-kappaB phosphorylation at p65 subunit measured after 15 mins in presence of 10% FBS by Alexa fluor 647 dye based flow cytometry analysis. Type of assay: cell-based. The conditions noted are these: Monocyte, in the assay text read “PE-Cy7 dye” for “Alexa fluor 647 dye”. Put shortly: as §1

For assay [3] the target is unchanged. In words: Agonist activity at TLR8 in human PBMC cells assessed as induction of IL-6 production incubated for 16 hrs by immunoassay. Type of assay: cell-based. Conditions: filed as agonist. Summed up: (§2)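 Fresh human PBMCs isolated from venous blood, plated at 10^5 cells in 100 µL per well and stimulated for 16 h with graded concentrations of compound. Supernatants were collected by centrifugation and assayed in duplicate with a multiplexed cytokine/chemokine magnetic bead array.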

Assay [4] has the same target. In words: Agonist activity at TLR8 in human PBMC cells assessed as induction of MIP-1beta production incubated for 16 hrs by immunoassay. Type of assay: cell-based. The conditions noted are these: filed as agonist. Put shortly:
as §2

Assay [5] has the same target. In words: Agonist activity at TLR8 in human PBMC cells assessed as induction of IFNgamma production incubated for 16 hrs by immunoassay. Type of assay: cell-based. The conditions noted are these: filed as agonist. Put shortly: as §2
The target is the same in assay [6]. In words: Agonist activity at TLR8 in human PBMC cells assessed as induction of IL-12p40 production incubated for 16 hrs by immunoassay. Format: cell-based. Conditions: filed as agonist. Summed up:
as §2

Assay [7] has the same target. In words: Agonist activity at TLR8 in human PBMC cells assessed as induction of TNFalpha production incubated for 16 hrs by immunoassay. Type of assay: cell-based. The conditions noted are these: filed as agonist. Summed up:
as §2

Assay [8] shares this target. In words: Antagonist activity at human TLR8 stably expressed in HEK293 cells cotransfected with secreted alkaline phosphatase assessed as inhibition of compound 1f-induced NFkappaB activation by measuring reduction in SEAP level by quanti-blue SEAP reporter gene based spectrophotometric method. Format: cell-based. The conditions noted are these: filed as antagonist. Summed up:
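Human TLR8/sAP HEK293 reporter cells were stimulated with 1f at 5 µg/mL in the presence of graded inhibitor concentrations. Reduction of secreted alkaline phosphatase was read spectrophotometrically at 620 nm.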
In general terms: A reporter such as luciferase makes a cellular process visible.

`CCCCCn1cc(-c2ccc(F)cc2)nc1N`: the outcome in assay [1] and in assay [2] was inactive. Also, the result in assay [3], in assay [5], in assay [6] and in assay [7] was Active. In assay [4], the Activity entry was “Dose-dependent effect”.
As for `CCCCCn1cc(-c2ccccc2)nc1N`, the result in assay [1] and in assay [2] was inactive. Also, the outcome in assay [3], in assay [4], in assay [5], in assay [6] and in assay [7] was Active.
Take `CCCCCn1c(-c2ccccc2)cnc1N.Cl`: in assay [8], the inhibition result was “Dose-dependent effect”.
The same measure, in the same setting: for `CCCCCn1cc(-c2ccccc2OCc2ccccc2)nc1N.Cl` the value was “Dose-dependent effect”.

The values are drawn from ChEMBL document CHEMBL4765226, “Identification of a Human Toll-Like Receptor (TLR) 8-Specific Agonist and a Functional Pan-TLR Inhibitor in 2-Aminoimidazoles” (J Med Chem, 2016).
